Data published in paper PMC4186986 (Acta Pharmacologica Sinica, 2014).

Assays:
Type in all cases: cell-based
[1] = tested on: cyclin A, cyclin E, CDK2 in MDA-MB-231 cells; assay: Western blot of cell cycle regulatory proteins; conditions: MDA-MB-231, 48 h; compounds together with 1 nmol/L E2
In short: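 MDA-MB-231 cells in DMEM/F12 with 10% charcoal-stripped FBS, seeded at 2×10^5 cells/well, treated 48 h with 1 nmol/L E2 plus test compound at several concentrations. Run on 12% SDS-PAGE, transferred to PVDF, probed overnight at 4 °C for cyclin A, cyclin E and CDK2, with ECL detection. GAPDH served as loading control; three independent experiments.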

MDA-MB-231 cells = assay: MTT anti-proliferation assay, MDA-MB-231; conditions: Homo sapiens, MDA-MB-231, 48 h, read-out: MDA-MB-231 inhibition (%)
In short: (§1)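 MCF-7 or MDA-MB-231 cells seeded at 10^5 cells/mL in phenol red-free DMEM/F12 with 10% charcoal-stripped FBS. Exposed to test compound at 0.01–100 μmol/L for 48 h (37 °C, 5% CO2), then MTT (5 mg/mL stock) for 4 h. Formazan dissolved in DMSO; absorbance read at 570 nm. Inhibition taken relative to DMSO-treated cells set as 100% viability; single-point values at 100 μmol/L final.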

MCF-7 cells = assay: MTT anti-proliferation assay, MCF-7; conditions: Homo sapiens, MCF7, 48 h, read-out: MCF-7 inhibition (%)
In short: as §1

| SMILES | expression level of CDK2 [1] | expression level of cyclin A [1] | expression level of cyclin E [1] | inhibition at 100 µM (MDA-MB-231 cells) [%] | inhibition at 100 µM (MCF-7 cells) [%] |
| --- | --- | --- | --- | --- | --- |
| C[C@]12CC[C@@H]3c4ccc(O)cc4CC[C@H]3[C@@H]1CC[C@@H]2O [Estradiol, 17β-estrodial] | increased the expression | increased the expression | increased the expression | – | – |
| CC/C(=C(\c1ccccc1)c1ccc(OCCN(C)C)cc1)c1ccccc1 [Tamoxifen] | – | – | – | 80.5 | 93.3 |
